XiGFP reactiv = activators of inactive X chromosome reactivation, primary screen, imaging, XiGFP fibroblasts, GFP high-content imaging, set 2; 360,000 tested, 0.055% active; XiGFP mouse fibroblasts, % GFP-positive cells imaging, 3 d; cells co-treated with 5-aza-dC sensitizer; scaled so ellipticine positive control = 100%; activation, % at 7.58 µM;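 active = mean normalized replicate activation at least 10% and every replicate at or above 10%; inconclusive = only one of the two criteria met; inactive = mean below 10% and not all replicates reach 10%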;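 note: 0% = median of on-plate neutral control wells and 100% = ellipticine 6 µM median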
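System: XiGFP fibroblasts, SV40-immortalized. Medium: DMEM plus 5-aza-dC sensitizer. Doses: single point. Timing: 3 d treatment, 15 min room-temperature fixation. Control set: ellipticine 6 µM.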
Myeloid diff 2 = induction of myeloid progenitor differentiation, primary screen, cell-based, flow cytometry, MLPCN library | 360,000 tested, 1% active | ER-HoxA9 myeloid progenitors, lysozyme-GFP differentiation | calls only at 10 µM | AID 624256, 2012;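 active = normalized GFP-positive differentiation at or above the plate's own cutoff, the solvent-only control mean plus 3 SD; inconclusive = no clear call, values can overlap the other calls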;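 note: cells exposed to compound for four days before flow analysis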
ABCB6 inh MLPCN = ABCB6 transporter inhibitors, primary screen, K562-ABCB6 cells, flow cytometry, MLPCN library; 360,000 tested, 0.19% active; K562-ABCB6 porphyrin accumulation, 1 h; stronger effect = lower value; fluorescence ratio to DMSO, % at 10 µM; ATP-binding cassette sub-family B member 6 (Homo sapiens), Q9NP58;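 active = fluorescence ratio to DMSO below 75%, the collection mean minus 3 SD; inconclusive = too few cells collected in the well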;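 note: signal is porphyrin accumulated inside mitochondria; 100% equals median channel fluorescence of DMSO control wells; lower ratio means ABCB6 inhibition with less porphyrin fluorescence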
Target sequence (Q9NP58 whole entry, looked up): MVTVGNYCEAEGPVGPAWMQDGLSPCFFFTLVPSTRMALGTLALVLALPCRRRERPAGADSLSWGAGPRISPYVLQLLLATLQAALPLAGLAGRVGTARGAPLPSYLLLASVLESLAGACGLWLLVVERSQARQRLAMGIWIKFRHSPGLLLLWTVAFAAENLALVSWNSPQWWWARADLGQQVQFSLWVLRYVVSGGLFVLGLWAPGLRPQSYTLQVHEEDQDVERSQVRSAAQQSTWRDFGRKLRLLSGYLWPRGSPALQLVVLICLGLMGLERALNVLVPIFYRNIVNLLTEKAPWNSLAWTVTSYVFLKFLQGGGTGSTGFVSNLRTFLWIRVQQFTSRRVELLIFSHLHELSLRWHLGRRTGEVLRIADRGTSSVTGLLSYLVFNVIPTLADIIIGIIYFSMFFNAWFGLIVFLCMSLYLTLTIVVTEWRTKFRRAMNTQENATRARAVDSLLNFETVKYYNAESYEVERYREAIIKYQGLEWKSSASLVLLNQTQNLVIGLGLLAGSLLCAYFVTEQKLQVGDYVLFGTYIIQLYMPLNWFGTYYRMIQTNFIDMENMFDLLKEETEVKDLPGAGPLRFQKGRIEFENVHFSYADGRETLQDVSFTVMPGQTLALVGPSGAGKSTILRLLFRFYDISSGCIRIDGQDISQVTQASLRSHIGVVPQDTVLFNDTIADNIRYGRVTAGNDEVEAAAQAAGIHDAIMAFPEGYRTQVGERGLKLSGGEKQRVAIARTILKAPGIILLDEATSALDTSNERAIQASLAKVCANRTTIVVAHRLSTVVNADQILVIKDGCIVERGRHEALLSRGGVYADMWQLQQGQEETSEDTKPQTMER
* hit, by the source's call; ! = not active in a repeat. This excerpt belongs to a sample that is enriched for hits.

Results for CC(=O)c1c(C)oc(C)c1CSCc1ccc(C(=O)O)o1 ?
Myeloid diff 2: inactive; ABCB6 inh MLPCN: 89.0

What do the screens show for `C[C@H]1CN([C@@H](C)CO)S(=O)(=O)c2ccc(C#CC3CC3)cc2O[C@@H]1CN(C)C(=O)C1CCCCC1`?
XiGFP reactiv: -0.9

Results for O=C(C[C@@H]1CC[C@H]2[C@@H](COC[C@@H](O)CN2S(=O)(=O)c2ccc(Cl)cc2)O1)N[C@@H]1CCN(Cc2ccccc2)C1 ?
XiGFP reactiv: 0.2

Results for COc1ccccc1Cc1c(-c2ccc(C#N)cc2)nc2c(Cl)cc(C(F)(F)F)cn12 ?
Myeloid diff 2: active; ABCB6 inh MLPCN: 134.0

Results for COc1ccccc1-c1nnc(SCC(=O)Nc2ccc(Cl)cc2Cl)o1 ?
Myeloid diff 2: inactive; ABCB6 inh MLPCN: 104.0

Results for Cc1ccc(C(=O)c2oc3ccccc3c2NC(=O)c2cc(-c3ccccc3O)n[nH]2)cc1 ?
XiGFP reactiv: 23.3*; Myeloid diff 2: inactive; ABCB6 inh MLPCN: 95.0

Results for O=C(NCC[C@@H]1CC[C@@H](NC(=O)c2ccccc2F)[C@@H](CO)O1)c1cnccn1 ?
XiGFP reactiv: 0.1

What do the screens show for `COc1cccc(C(=O)NCc2nnc(SCC(=O)Nc3nccs3)n2-c2cccc(C)c2)c1`?
Myeloid diff 2: inactive; ABCB6 inh MLPCN: 92.0

Results for CN1CCN(C(=O)C[C@@H]2CC[C@H]3[C@@H](COc4ccc(NC(=O)C5CCCC5)cc4C(=O)N3C)O2)CC1 ?
XiGFP reactiv: 0.0

What do the screens show for `COc1ccc(CN(C)C[C@H]2OCCCC[C@H](C)Oc3ccc(NS(C)(=O)=O)cc3C(=O)N([C@H](C)CO)C[C@H]2C)cc1`?
XiGFP reactiv: -1.2

Results for Cc1noc(C)c1S(=O)(=O)Nc1ccc2c(c1)C(=O)N([C@@H](C)CO)C[C@H](C)[C@H](CN(C)Cc1ccc3c(c1)OCO3)OCCCC[C@@H](C)O2 ?
XiGFP reactiv: 0.0

How did C[C@@H]1CCCCO[C@@H](CN(C)C(=O)Nc2cccc3ccccc23)[C@H](C)CN([C@@H](C)CO)C(=O)c2cc(NC(=O)CCC(F)(F)F)ccc2O1 do in these assays?
XiGFP reactiv: 0.0

What do the screens show for `Cc1cc(C)nc(NNC(=O)NC2CCCCC2)n1`?
XiGFP reactiv: 0.6; Myeloid diff 2: inactive; ABCB6 inh MLPCN: 101.0

How did CC(C)NC(=O)N1CC(=O)N2[C@H](CO)[C@@H](c3ccc(C#CCN(C)C)cc3)[C@@H]2C1 do in these assays?
XiGFP reactiv: 0.0

What do the screens show for `CC(C)NC(=O)N(C)C[C@@H]1Oc2cc(-c3cncnc3)ccc2S(=O)(=O)N([C@@H](C)CO)C[C@H]1C`?
XiGFP reactiv: -0.9

What do the screens show for `Cc1ccc(C2=NN(C(=O)CSc3nc4ncc(Cl)cc4[nH]3)C(c3ccco3)C2)cc1` (stereo not given)?
XiGFP reactiv: -0.1; Myeloid diff 2: inactive; ABCB6 inh MLPCN: 91.0

How did CCc1c(C)nc2nc(SCc3ccccc3Cl)[nH]n2c1=O do in these assays?
XiGFP reactiv: 0.0; Myeloid diff 2: inactive; ABCB6 inh MLPCN: 61.0*

How did COc1ccc(-c2cc(NC=O)c3ncc(-c4cccc(C(=O)NCCN(C)C)c4)n3c2)cc1 do in these assays?
XiGFP reactiv: 0.1; Myeloid diff 2: active; ABCB6 inh MLPCN: 109.0

What do the screens show for `COc1cc2ccc(C(C)=NNC(N)=S)cc2cc1OC`?
XiGFP reactiv: -0.1; Myeloid diff 2: active; ABCB6 inh MLPCN: 230.0

How did O=C(Nc1nc(-c2cccs2)cs1)c1ccc(S(=O)(=O)N2CCCCC2)cc1 do in these assays?
XiGFP reactiv: 0.1; Myeloid diff 2: inactive; ABCB6 inh MLPCN: 97.0

How did CC(Oc1cccc(Cl)c1)C(=O)Nc1ccc(S(=O)(=O)N(C)C2CCN(C)CC2)cc1 (stereo not given) do in these assays?
XiGFP reactiv: 0.2; Myeloid diff 2: active; ABCB6 inh MLPCN: 101.0

Results for Cc1cc(C(F)(F)F)c(C#N)c(SCC(=O)Nc2nc3ccccc3s2)n1 ?
XiGFP reactiv: 0.5; Myeloid diff 2: active; ABCB6 inh MLPCN: 286.0

What do the screens show for `O=[N+]([O-])c1ccc(C=CC=Cc2ccccc2)cc1`?
XiGFP reactiv: -0.1; Myeloid diff 2: inactive; ABCB6 inh MLPCN: 96.0

How did CCCNC(=O)[C@H]1[C@H](CO)[C@H]2Cn3c(ccc(-c4ccc(OC)cc4)c3=O)[C@H]2N1CC do in these assays?
XiGFP reactiv: 0.1

Results for CCN(CCNC(=O)C1CCCN(c2ncnc3c2nc2n3CCCCC2)C1)Cc1ccccc1 (stereo not given) ?
XiGFP reactiv: 0.0; Myeloid diff 2: inactive; ABCB6 inh MLPCN: 105.0

Results for O=C(COc1cccnc1[N+](=O)[O-])N1N=C(c2ccc(Cl)cc2)CC1c1ccco1 (stereo not given) ?
XiGFP reactiv: 0.1; Myeloid diff 2: active; ABCB6 inh MLPCN: 140.0

How did Cc1nc(SCC(=O)Nc2nc3ccccc3s2)c(C#N)c(C)c1C do in these assays?
XiGFP reactiv: 0.0; Myeloid diff 2: inactive; ABCB6 inh MLPCN: 80.0

How did COc1cccc(C(=O)Nc2ccccc2F)c1 do in these assays?
XiGFP reactiv: 0.0; Myeloid diff 2: inactive; ABCB6 inh MLPCN: 96.0

Results for CCOC(=O)c1ccc(N=c2sc(C(=O)OC)cc(=O)n2CCCN2CCOCC2)cc1 ?
XiGFP reactiv: 0.0; Myeloid diff 2: active!; ABCB6 inh MLPCN: 102.0

What do the screens show for `COc1cc(-c2cc(=O)c3ccc(O)cc3o2)cc(OC)c1OC`?
Myeloid diff 2: inactive; ABCB6 inh MLPCN: 109.0

How did CN1CCN(C(=O)C[C@H]2CC[C@H]3[C@@H](COC[C@H](O)CN3C(=O)Nc3ccc(F)cc3)O2)CC1 do in these assays?
XiGFP reactiv: 0.0

How did O=c1[nH]cccc1-c1nc2ccccc2n1Cc1ccccc1F do in these assays?
XiGFP reactiv: 0.0; Myeloid diff 2: inactive; ABCB6 inh MLPCN: 97.0

Results for O=S(=O)(c1ccc(N2CCCC2)cc1)C(F)(F)F ?
Myeloid diff 2: active; ABCB6 inh MLPCN: 96.0

What do the screens show for `Cc1ccc(NC(=O)N2CCC(NC(=O)c3ccco3)CC2)cc1`?
XiGFP reactiv: 0.2; Myeloid diff 2: active; ABCB6 inh MLPCN: 100.0

What do the screens show for `COc1cc(NC(=O)c2ccc(C)cc2)ccc1NC(=O)c1cc2ccccc2o1`?
XiGFP reactiv: 0.4; Myeloid diff 2: active; ABCB6 inh MLPCN: 108.0

How did COc1ccc(NC(=O)Nc2ccc3c(c2)CC(=O)N([C@H](C)CO)C[C@@H](C)[C@@H](CN(C)CC2CC2)O3)cc1 do in these assays?
XiGFP reactiv: -1.2

What do the screens show for `CCOC(=O)C(Cc1cc(C(C)=O)ccc1OCC)C(=O)OCC`?
Myeloid diff 2: inactive; ABCB6 inh MLPCN: 92.0

Results for CCCC(=O)Nc1ccc2c(c1)OC[C@H](C)N(Cc1ccccn1)C[C@H](C)[C@H](OC)CN(C)C2=O ?
XiGFP reactiv: 0.2

What do the screens show for `COc1ccc(S(=O)(=O)Nc2ccc3c(c2)[C@H]2C[C@H](CC(=O)O)O[C@H](CO)[C@H]2O3)cc1`?
XiGFP reactiv: -0.1

How did CN(CCNC(=O)C1CCN(c2ncnc3c2nc2n3CCCCC2)CC1)Cc1ccccc1 do in these assays?
XiGFP reactiv: 0.1; Myeloid diff 2: active; ABCB6 inh MLPCN: 104.0

How did CC1CCN(c2ccc3c(c2)S(=O)(=O)c2cccc(C(=O)NCc4ccc(F)cc4)c2C3=O)CC1 do in these assays?
XiGFP reactiv: 0.1; Myeloid diff 2: inactive; ABCB6 inh MLPCN: 117.0

High-throughput results from PubChem.
